This note sets out measurements from ChEMBL document CHEMBL1153606, “Microwave assisted synthesis of new indophenazine 1,3,5-trisubstruted pyrazoline derivatives of benzofuran and their antimicrobial activity” (2009).

The subject of assay [1] is Pseudomonas aeruginosa. The assay can be described thus: Antibacterial activity against multidrug-resistant Pseudomonas aeruginosa after 20 hrs by cylinder and well method. The assay is classed as functional. The method in brief:
(§1)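 Agar diffusion assay: organisms grown overnight on 2% agar with 5% sheep blood under 10% CO2. Inocula were diluted in Ringer solution, treated in Todd–Hewitt medium and spread on agar plates. Drug spots were applied, with about 5 × 10^3 CFU/spot. Plates were held at 37 °C for 20 h. Inhibition zones were read in mm against standard drugs and vehicle.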

Assay [2] relates to Salmonella enterica subsp. enterica. Kind of assay: Antibacterial activity against multidrug-resistant Salmonella typhi after 24 hrs by broth microdilution method. The assay is classed as functional, Salmonella enterica subsp. enterica serovar Typhi. A digest of the protocol: (§2)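 MIC was determined in Mueller–Hinton broth.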
For assay [3], the system named is Streptococcus agalactiae. Kind of assay: Antibacterial activity against multidrug-resistant Streptococcus agalactiae after 24 hrs by broth microdilution method. The assay is classed as functional. The method in brief:
as §2
For orientation: Broth dilution looks for growth in wells or tubes with falling amounts of substance.

The test system of assay [4] is Staphylococcus aureus. The assay can be described thus: Antibacterial activity against multidrug-resistant Staphylococcus aureus after 20 hrs by cylinder and well method. The assay is classed as functional. The method in brief: as §1
Assay [5] deals with Streptococcus pyogenes. The assay can be described thus: Antibacterial activity against multidrug-resistant Streptococcus pyogenes after 24 hrs by broth microdilution method. It is filed as functional. A digest of the protocol:
as §2

For assay [6], the system named is Pseudomonas aeruginosa. The assay can be described thus: Antibacterial activity against multidrug-resistant Pseudomonas aeruginosa after 24 hrs by broth microdilution method. It is filed as functional. The method in brief:
as §2

For a further assay, the system named is Candida albicans. The assay can be described thus: Antifungal activity against Candida albicans after 30 to 72 hrs by agar culture method. It is filed as functional, organism-based. The method in brief: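 Agar well assay on C. albicans: compounds at a range of concentrations in DMF were loaded into 6 mm wells. Plates were incubated at 30 °C for 30–72 h. Inhibition zones were read in mm against standard drugs.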

In assay [7] the test system is Salmonella enterica subsp. enterica. Kind of assay: Antibacterial activity against multidrug-resistant Salmonella typhi after 20 hrs by cylinder and well method. It is filed as functional, Salmonella enterica subsp. enterica serovar Typhi. The method in brief:
as §1

For assay [8], the system named is Staphylococcus aureus. The assay can be described thus: Antibacterial activity against multidrug-resistant Staphylococcus aureus after 24 hrs by broth microdilution method. The assay is classed as functional. A digest of the protocol:
as §2

Assay [9] has as its system Escherichia coli. The assay can be described thus: Antibacterial activity against multidrug-resistant Escherichia coli broth after 24 hrs by broth microdilution method. The assay is classed as functional. The method in brief:
as §2

The subject of assay [10] is Streptococcus agalactiae. Kind of assay: Antibacterial activity against multidrug-resistant Streptococcus agalactiae after 20 hrs by cylinder and well method. It is filed as functional. The method in brief: as §1
For assay [11], the system named is Streptococcus pyogenes. Kind of assay: Antibacterial activity against multidrug-resistant Streptococcus pyogenes after 20 hrs by cylinder and well method. The assay is classed as functional. The method in brief:
as §1

Assay [12] deals with Streptococcus pneumoniae. The assay can be described thus: Antibacterial activity against multidrug-resistant Streptococcus pneumoniae after 24 hrs by broth microdilution method. It is filed as functional. The method in brief: as §2
Assay [13] deals with Escherichia coli. The assay can be described thus: Antibacterial activity against multidrug-resistant Escherichia coli after 20 hrs by cylinder and well method. It is filed as functional. The method in brief:
as §1

Assay [14] concerns Streptococcus pneumoniae. The assay can be described thus: Antibacterial activity against multidrug-resistant Streptococcus pneumoniae after 20 hrs by cylinder and well method. The assay is classed as functional. A digest of the protocol:
as §1

Converted amounts (≈) assume the structure as drawn. The source made the active and inactive calls. No cut-off for these calls is given here.

Regarding `COc1ccc(C2CC(c3cc4ccccc4o3)=NN2C(=O)Cn2c3ccccc3c3nc4ccccc4nc32)c(O)c1` (stereo not given), the “inhibition zone (IZ)” value in the assay on Pseudomonas aeruginosa [1] came to 10 mm; in the assay on Staphylococcus aureus [4] it was 13 mm; in assay [7], 11 mm; in the assay on Streptococcus agalactiae [10], 11 mm; in the assay on Streptococcus pyogenes [11], 14 mm; in the assay with Escherichia coli [13], 11 mm. For the same compound, the “inhibition zone (IZ)” value in the assay with Streptococcus pneumoniae [14] turned out to be 16 mm. The MIC amounted to 14.5 mg/L (≈ 25.5 µM) in assay [2]; 28 mg/L (≈ 49.3 µM) with Streptococcus agalactiae [3]; 26 mg/L (≈ 45.8 µM) in the assay on Streptococcus pyogenes [5]; 18.5 mg/L (≈ 32.6 µM) in the assay on Pseudomonas aeruginosa [6]; 9 mg/L (≈ 15.9 µM) against Staphylococcus aureus [8]; 13.5 mg/L (≈ 23.8 µM) in the assay with Escherichia coli [9]. The same compound came in with an MIC in the assay on Streptococcus pneumoniae [12] of 5 mg/L (≈ 8.81 µM). In addition, the result in the assay on Candida albicans was inactive.

For the compound `O=C(Cn1c2ccccc2c2nc3ccccc3nc21)N1N=C(c2cc3ccccc3o2)CC1c1cccc([N+](=O)[O-])c1` (stereo not given), the “inhibition zone (IZ)” value came to 16 mm with Pseudomonas aeruginosa [1]; 9 mm in the assay on Staphylococcus aureus [4]; 10 mm in assay [7]; 12 mm in the assay on Streptococcus agalactiae [10]; 12 mm with Streptococcus pyogenes [11]; 13 mm in the assay with Escherichia coli [13]. In addition, in the assay with Streptococcus pneumoniae [14], the “inhibition zone (IZ)” value turned out to be 14 mm. Besides, the MIC stood at 13 mg/L (≈ 22.9 µM) in assay [2]; 26 mg/L (≈ 45.9 µM) in the assay on Streptococcus agalactiae [3]; 28 mg/L (≈ 49.4 µM) with Streptococcus pyogenes [5]; 5.5 mg/L (≈ 9.71 µM) against Pseudomonas aeruginosa [6]; 12.5 mg/L (≈ 22.1 µM) with Staphylococcus aureus [8]; 10.5 mg/L (≈ 18.5 µM) in the assay on Escherichia coli [9]. Further, the MIC in the assay with Streptococcus pneumoniae [12] stood at 8 mg/L (≈ 14.1 µM). Moreover, the outcome with Candida albicans was inactive.

Turning to `O=C(Cn1c2ccccc2c2nc3ccccc3nc21)N1N=C(c2cc3ccccc3o2)CC1c1ccccc1` (stereo not given), the “inhibition zone (IZ)” value was 11 mm with Pseudomonas aeruginosa [1]; 16 mm with Staphylococcus aureus [4]; 8 mm in [7]; 8 mm with Streptococcus agalactiae [10]; 12 mm in the assay with Streptococcus pyogenes [11]; 14 mm with Escherichia coli [13]. In the assay with Streptococcus pneumoniae [14], the “inhibition zone (IZ)” value is given as 20 mm. Moreover, the MIC in assay [2] stood at 17 mg/L (≈ 32.6 µM); with Streptococcus agalactiae [3], 28.5 mg/L (≈ 54.6 µM); against Streptococcus pyogenes [5], 28.5 mg/L (≈ 54.6 µM); against Pseudomonas aeruginosa [6], 15.5 mg/L (≈ 29.7 µM); in the assay on Staphylococcus aureus [8], 2.5 mg/L (≈ 4.79 µM); in the assay with Escherichia coli [9] it was 8 mg/L (≈ 15.3 µM). In addition, in the assay on Streptococcus pneumoniae [12], 2 mg/L (≈ 3.83 µM) was the least that counted as inhibitory (MIC). Besides, the result in the assay on Candida albicans was inactive.

Take `O=C(Cn1c2ccccc2c2nc3ccccc3nc21)N1N=C(c2cc3ccccc3o2)CC1c1ccccc1Cl` (stereo not given): the “inhibition zone (IZ)” value was found to be 9 mm in the assay with Pseudomonas aeruginosa [1]; 11 mm with Staphylococcus aureus [4]; 9 mm in [7]; 10 mm in the assay with Streptococcus agalactiae [10]; 12 mm with Streptococcus pyogenes [11]; 8 mm with Escherichia coli [13]. The “inhibition zone (IZ)” value with Streptococcus pneumoniae [14] came to 14 mm. Further, the MIC amounted to 15 mg/L (≈ 27 µM) in [2]; 30 mg/L (≈ 54 µM) against Streptococcus agalactiae [3]; 25 mg/L (≈ 45 µM) in the assay on Streptococcus pyogenes [5]; 17.5 mg/L (≈ 31.5 µM) against Pseudomonas aeruginosa [6]; 10 mg/L (≈ 18 µM) in the assay with Staphylococcus aureus [8]; 21.5 mg/L (≈ 38.7 µM) with Escherichia coli [9]. This compound showed an MIC against Streptococcus pneumoniae [12] of 7 mg/L (≈ 12.6 µM). In addition, the outcome in the assay on Candida albicans was inactive.

As for `O=C(Cn1c2ccccc2c2nc3ccccc3nc21)N1N=C(c2cc3ccccc3o2)CC1/C=C/c1ccccc1` (stereo not given), the “inhibition zone (IZ)” value is 10 mm in the assay with Pseudomonas aeruginosa [1]; 14 mm in the assay with Staphylococcus aureus [4]; 10 mm in assay [7]; 9 mm with Streptococcus agalactiae [10]; 10 mm with Streptococcus pyogenes [11]; 8 mm with Escherichia coli [13]. Further, the “inhibition zone (IZ)” value with Streptococcus pneumoniae [14] is given as 12 mm. Also, the MIC stood at 14.5 mg/L (≈ 26.5 µM) in assay [2]; 22.5 mg/L (≈ 41.1 µM) in the assay on Streptococcus agalactiae [3]; 26.5 mg/L (≈ 48.4 µM) with Streptococcus pyogenes [5]; 18.5 mg/L (≈ 33.8 µM) against Pseudomonas aeruginosa [6]; 4.5 mg/L (≈ 8.22 µM) with Staphylococcus aureus [8]; 20.5 mg/L (≈ 37.4 µM) against Escherichia coli [9]. In the assay on Streptococcus pneumoniae [12], this compound showed an MIC of 10 mg/L (≈ 18.3 µM). For the same compound, the outcome in the assay with Candida albicans was inactive.

In the case of `O=C(Cn1c2ccccc2c2nc3ccccc3nc21)N1N=C(c2cc3ccccc3o2)CC1c1ccccc1[N+](=O)[O-]` (stereo not given), the “inhibition zone (IZ)” value in the assay on Pseudomonas aeruginosa [1] is 12 mm; in the assay with Staphylococcus aureus [4], 12 mm; in assay [7], 10 mm; in the assay with Streptococcus agalactiae [10] it was 12 mm; in the assay with Streptococcus pyogenes [11], 10 mm; in the assay with Escherichia coli [13] it was 16 mm. Further, the “inhibition zone (IZ)” value with Streptococcus pneumoniae [14] is 13 mm. For the same compound, the minimal inhibitory concentration (MIC) in assay [2] turned out to be 14.5 mg/L (≈ 25.6 µM); against Streptococcus agalactiae [3], 22 mg/L (≈ 38.8 µM); in the assay with Streptococcus pyogenes [5], 24 mg/L (≈ 42.4 µM); against Pseudomonas aeruginosa [6] it was 10.5 mg/L (≈ 18.5 µM); in the assay on Staphylococcus aureus [8], 9.5 mg/L (≈ 16.8 µM); against Escherichia coli [9] it was 5.5 mg/L (≈ 9.71 µM). For the same compound, the MIC in the assay on Streptococcus pneumoniae [12] came out at 8.5 mg/L (≈ 15 µM). Moreover, the result in the assay on Candida albicans was inactive.

In general, MIC refers to the least concentration at which growth counts as inhibited. Higher therefore signals a need for much substance.
